Results published in ChEMBL document CHEMBL4004831, “Naphthalene diimide-polyamine hybrids as antiproliferative agents: Focus on the architecture of the polyamine chains” (Eur J Med Chem, 2017).
Values after ≈ are worked out from the molar mass of the structure shown. Active and inactive are the calls of the source. No cut-off for these calls is given here.

Key:
[1] = test system: HL-60; assay: Growth inhibition of human HL60 cells incubated for 48 hrs by sulforhodamine B assay; assay type: functional; details: HL-60, 48 h
[2] = test system: MOLT-4; assay: Growth inhibition of human MOLT4 cells incubated for 48 hrs by sulforhodamine B assay; assay type: functional; details: MOLT-4, 48 h
[3] = test system: HOP-92; assay: Growth inhibition of human HOP92 cells incubated for 48 hrs by sulforhodamine B assay; assay type: functional; details: HOP-92, 48 h
[4] = test system: NCI-H226; assay: Growth inhibition of human NCI-H226 cells incubated for 48 hrs by sulforhodamine B assay; assay type: functional; details: NCI-H226, 48 h
[5] = test system: HT-29; assay: Growth inhibition of human HT-29 cells incubated for 48 hrs by sulforhodamine B assay; assay type: functional; details: HT-29, 48 h
[6] = test system: U-251; assay: Growth inhibition of human U251 cells incubated for 48 hrs by sulforhodamine B assay; assay type: functional; details: U-251, 48 h
[7] = test system: Malme-3M; assay: Growth inhibition of human MALME-3M cells incubated for 48 hrs by sulforhodamine B assay; assay type: functional
[8] = test system: SK-MEL-28; assay: Growth inhibition of human SK-MEL-28 cells incubated for 48 hrs by sulforhodamine B assay; assay type: functional; details: SK-MEL-28, 48 h
[9] = test system: SK-MEL-5; assay: Growth inhibition of human SK-MEL-5 cells incubated for 48 hrs by sulforhodamine B assay; assay type: functional; details: SK-MEL-5, 48 h
[10] = test system: UACC-257; assay: Growth inhibition of human UACC257 cells incubated for 48 hrs by sulforhodamine B assay; assay type: functional; details: UACC-257, 48 h
[11] = test system: UACC-62; assay: Growth inhibition of human UACC62 cells incubated for 48 hrs by sulforhodamine B assay; assay type: functional; details: UACC-62, 48 h
[12] = test system: IGROV-1; assay: Growth inhibition of human IGROV1 cells incubated for 48 hrs by sulforhodamine B assay; assay type: functional; details: IGROV-1, 48 h
[13] = test system: OVCAR-4; assay: Growth inhibition of human OVCAR4 cells incubated for 48 hrs by sulforhodamine B assay; assay type: functional; details: OVCAR-4, 48 h
[14] = test system: OVCAR-8; assay: Growth inhibition of human OVCAR8 cells incubated for 48 hrs by sulforhodamine B assay; assay type: functional; details: OVCAR-8, 48 h
[15] = test system: PC-3; assay: Growth inhibition of human PC3 cells incubated for 48 hrs by sulforhodamine B assay; assay type: functional; details: PC-3, 48 h
[16] = test system: MCF7; assay: Growth inhibition of human MCF7 cells incubated for 48 hrs by sulforhodamine B assay; assay type: functional; details: MCF7, 48 h
[17] = test system: Hs-578T; assay: Growth inhibition of human Hs 578T cells incubated for 48 hrs by sulforhodamine B assay; assay type: functional
[18] = target: T1, DNA topoisomerase 2-alpha (Homo sapiens, UniProt P11388); assay: Inhibition of human topoisomerase-2alpha-mediated relaxation of supercoiled pBR322 DNA after 1 hr by ethidium bromide staining based agarose gel electrophoresis
T1 sequence (P11388 whole entry): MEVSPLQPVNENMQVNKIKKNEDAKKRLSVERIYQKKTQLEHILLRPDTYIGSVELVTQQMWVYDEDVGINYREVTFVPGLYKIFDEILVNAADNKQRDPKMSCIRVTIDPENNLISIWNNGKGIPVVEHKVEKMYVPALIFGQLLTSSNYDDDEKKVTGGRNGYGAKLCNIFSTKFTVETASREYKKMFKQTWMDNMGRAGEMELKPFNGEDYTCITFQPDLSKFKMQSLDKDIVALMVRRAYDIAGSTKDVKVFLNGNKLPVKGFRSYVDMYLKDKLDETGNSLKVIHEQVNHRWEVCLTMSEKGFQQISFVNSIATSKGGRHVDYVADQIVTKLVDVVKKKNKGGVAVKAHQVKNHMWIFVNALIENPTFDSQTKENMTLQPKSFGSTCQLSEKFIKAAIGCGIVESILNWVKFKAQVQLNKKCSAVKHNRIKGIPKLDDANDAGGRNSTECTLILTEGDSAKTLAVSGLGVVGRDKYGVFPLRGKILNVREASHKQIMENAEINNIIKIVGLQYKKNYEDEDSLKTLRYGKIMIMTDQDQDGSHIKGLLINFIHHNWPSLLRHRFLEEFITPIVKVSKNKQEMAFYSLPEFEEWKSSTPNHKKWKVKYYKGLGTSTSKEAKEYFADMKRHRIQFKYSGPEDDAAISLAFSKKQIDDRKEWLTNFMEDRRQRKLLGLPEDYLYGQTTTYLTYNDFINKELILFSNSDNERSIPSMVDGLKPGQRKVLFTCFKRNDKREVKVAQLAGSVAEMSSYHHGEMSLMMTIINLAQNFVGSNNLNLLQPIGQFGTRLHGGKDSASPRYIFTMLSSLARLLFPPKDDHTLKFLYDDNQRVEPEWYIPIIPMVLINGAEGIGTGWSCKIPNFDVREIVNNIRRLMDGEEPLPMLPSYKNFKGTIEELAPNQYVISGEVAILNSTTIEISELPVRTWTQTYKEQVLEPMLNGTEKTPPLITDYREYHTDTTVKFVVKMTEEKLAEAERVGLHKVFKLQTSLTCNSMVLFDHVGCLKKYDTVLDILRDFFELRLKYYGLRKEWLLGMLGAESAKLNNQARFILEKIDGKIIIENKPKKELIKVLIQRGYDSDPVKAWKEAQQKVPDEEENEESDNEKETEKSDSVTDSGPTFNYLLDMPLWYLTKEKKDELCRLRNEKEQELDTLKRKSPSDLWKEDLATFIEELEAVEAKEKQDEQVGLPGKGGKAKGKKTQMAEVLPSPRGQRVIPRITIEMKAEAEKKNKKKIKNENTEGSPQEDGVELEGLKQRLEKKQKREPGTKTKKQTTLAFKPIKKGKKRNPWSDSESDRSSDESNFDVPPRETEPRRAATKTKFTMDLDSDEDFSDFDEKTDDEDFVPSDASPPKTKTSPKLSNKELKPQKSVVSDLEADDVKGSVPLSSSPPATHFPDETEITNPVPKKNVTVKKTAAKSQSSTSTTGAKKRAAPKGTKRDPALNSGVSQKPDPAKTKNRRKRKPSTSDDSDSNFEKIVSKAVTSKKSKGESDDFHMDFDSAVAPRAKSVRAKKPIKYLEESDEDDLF
Method in brief: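 Supercoiled pBR322 was incubated with compound (0.5–100) and 1 U human topoisomerase IIα in enzyme buffer for 1 h at 37 °C. Reactions were stopped with Tris/EDTA/NaCl loading buffer (pH 8.0) and run on 1% agarose in TAE with 0.1% SDS (4.9 V/cm, 90 min), then stained with ethidium bromide. IC50 is the concentration reducing relaxation activity by 50%.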

[19] = test system: Thermus aquaticus; assay: Inhibition of Thermus aquaticus DNA polymerase-mediated amplification of fragment of pBR322 by PCR
Method in brief: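 PCR amplification of a pBR322 fragment by Taq polymerase with increasing compound (0.25–40) for 25 cycles: 94 °C, 58 °C and 72 °C, 30 s each. Products were run on 2% agarose in 0.5X TBE (4.2 V/cm, 1.5 h) and stained with ethidium bromide. IC50 is the concentration halving activity; MIC is the lowest concentration that suppresses activity.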

[20] = target: T1, DNA topoisomerase 2-alpha; assay: Poison activity at human topoisomerase-2alpha assessed as stabilization of DNA-enzyme cleavage complex at 0.5 to 100 uM using supercoiled pBR322 DNA as substrate after 1 hr by ethidium bromide staining based agarose gel electrophoresis
Method in brief: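 Cleavage-complex test: supercoiled pBR322 was exposed to compound (0.5–100) with 5 U human topoisomerase IIα for 1 h at 37 °C. Products were run on 1% agarose in TAE with 0.1% SDS (4.9 V/cm, 90 min) and stained with ethidium bromide, with nicked and linearized pBR322 as markers.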

[21] = test system: Escherichia coli; assay: Binding affinity to Escherichia coli supercoiled pBR322 DNA assessed as DNA intercalation up to 100 uM by agarose gel electrophoresis
Method in brief: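 Supercoiled pBR322 mixed with ligand (0–100 µM) in 10 mM Tris, 50 mM KCl with no enzyme, then run on agarose gel. Shift in electrophoretic mobility was read as intercalation/binding.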

[22] = target: Telomerase reverse transcriptase (Homo sapiens) (UniProt O14746); assay: Inhibition of telomerase activity in human HeLa cells using 5'AATCCGTCGAGCAGAGTT3' as substrate after 30 mins by Sybr green1 staining based TRAP-PCR method; assay type: cell-based
Sequence of Telomerase reverse transcriptase (Homo sapiens) (O14746 whole entry): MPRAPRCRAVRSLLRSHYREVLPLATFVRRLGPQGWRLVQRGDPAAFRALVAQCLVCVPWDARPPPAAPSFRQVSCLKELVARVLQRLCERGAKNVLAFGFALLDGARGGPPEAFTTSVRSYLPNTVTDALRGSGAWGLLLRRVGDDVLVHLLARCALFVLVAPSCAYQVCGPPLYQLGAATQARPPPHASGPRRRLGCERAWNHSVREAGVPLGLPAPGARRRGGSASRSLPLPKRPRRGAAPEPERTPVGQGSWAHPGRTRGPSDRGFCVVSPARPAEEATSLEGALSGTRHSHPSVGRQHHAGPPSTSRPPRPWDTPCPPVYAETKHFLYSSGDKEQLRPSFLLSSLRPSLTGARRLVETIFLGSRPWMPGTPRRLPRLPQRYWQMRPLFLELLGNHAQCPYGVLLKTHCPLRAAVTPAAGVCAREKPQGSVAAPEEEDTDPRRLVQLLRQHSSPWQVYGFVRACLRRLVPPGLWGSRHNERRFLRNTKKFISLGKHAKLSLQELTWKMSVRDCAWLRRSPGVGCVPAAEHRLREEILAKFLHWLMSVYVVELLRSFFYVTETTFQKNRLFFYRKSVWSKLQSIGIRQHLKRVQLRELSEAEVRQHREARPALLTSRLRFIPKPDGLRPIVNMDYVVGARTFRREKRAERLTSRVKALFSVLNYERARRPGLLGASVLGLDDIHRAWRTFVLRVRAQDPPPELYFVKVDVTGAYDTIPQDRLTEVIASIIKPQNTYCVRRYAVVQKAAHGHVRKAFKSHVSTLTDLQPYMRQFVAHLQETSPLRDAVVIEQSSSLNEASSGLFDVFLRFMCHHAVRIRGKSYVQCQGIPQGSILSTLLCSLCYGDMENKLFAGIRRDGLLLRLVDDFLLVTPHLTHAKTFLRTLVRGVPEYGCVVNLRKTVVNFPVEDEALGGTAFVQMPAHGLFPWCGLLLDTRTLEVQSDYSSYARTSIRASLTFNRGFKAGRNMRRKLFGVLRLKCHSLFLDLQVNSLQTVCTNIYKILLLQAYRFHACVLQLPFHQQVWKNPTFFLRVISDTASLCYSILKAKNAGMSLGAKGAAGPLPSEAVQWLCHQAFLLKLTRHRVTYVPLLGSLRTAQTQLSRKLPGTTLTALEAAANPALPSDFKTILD

[23] = test system: Jurkat; assay: Induction of apoptosis in human Jurkat T cells at 6.4 uM after 24 hrs by annexin V-phycoerythrin/7-AAD staining based flow cytometry (reference value: 5.8 to 6.6%); assay type: functional
[24] = test system: Jurkat; assay: Induction of apoptosis in human Jurkat T cells at 3.2 uM after 24 hrs by annexin V-phycoerythrin/7-AAD staining based flow cytometry (reference value: 5.8 to 6.6%); assay type: functional
[25] = test system: Jurkat; assay: Induction of apoptosis in human Jurkat T cells assessed as caspase3 activation at 1.6 uM after 24 hrs by colorimetric assay relative to control; assay type: functional
Method in brief: (§1)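 Jurkat cells were treated 24 h (0–6.4), and 3×10^6 cells were washed in PBS and lysed 10 min on ice. Cleared lysate was incubated 2 h at 37 °C in the dark with 10 mM DTT buffer and DEVD-pNA substrate. Absorbance at 405 nm was read against a no-substrate blank and expressed as fold over untreated cells. Valinomycin for 1 h was the positive control; three experiments.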

[26] = test system: Jurkat; assay: Induction of apoptosis in human Jurkat T cells assessed as caspase3 activation at 6.4 uM after 24 hrs by colorimetric assay relative to control; assay type: functional; method in brief: as §1
[27] = test system: Jurkat; assay: Induction of apoptosis in human Jurkat T cells assessed as PARP cleavage at 3.2 uM after 24 hrs by flow cytometry (reference value: 4.8%); assay type: functional
[28] = test system: Jurkat; assay: Cell cycle arrest in human Jurkat T cells assessed as accumulation at G2/M phase at 3.2 uM after 24 hrs by propidium iodide staining based flow cytometry (reference value: 17.1 to 20.8%); assay type: functional
[29] = test system: Jurkat; assay: Cell cycle arrest in human Jurkat T cells assessed as accumulation at G0/G1 phase at 3.2 uM after 24 hrs by propidium iodide staining based flow cytometry (reference value: 62.7 to 68.6%); assay type: functional

Compound	GI50 [1]	GI50 [2]	GI50 [3]	GI50 [4]	GI50 [5]	GI50 [6]	GI50 [7]	GI50 [8]	GI50 [9]	GI50 [10]	GI50 [11]	GI50 [12]	GI50 [13]	GI50 [14]	GI50 [15]	GI50 [16]	GI50 [17]	IC50 [18]	MIC [19]	other results
CNCCCNCCCN1C(=O)c2ccc3c4c(ccc(c24)C1=O)C(=O)N(CCCNCc1ccccc1OC)C3=O	2 µM	0.534 µM	2.13 µM	1.42 µM	0.381 µM	1.61 µM	0.633 µM	1.01 µM	1.1 µM	1.35 µM	1.52 µM	1.45 µM	0.641 µM	0.797 µM	1.6 µM	0.512 µM	3.02 µM			
COc1ccccc1CNCCCN1C(=O)c2ccc3c4c(ccc(c24)C1=O)C(=O)N(CCCOCCCCOCCCN)C3=O	0.81 µM	0.546 µM	2.08 µM	1.56 µM	0.402 µM	1.24 µM	0.248 µM	1.59 µM	0.288 µM	0.283 µM	0.742 µM	1.26 µM	0.197 µM	0.491 µM	1.45 µM	0.333 µM	2.02 µM	5.5 µM	1 µM (≈ 0.631 µg/mL)	
COc1ccccc1CNCCCN1C(=O)c2ccc3c4c(ccc(c24)C1=O)C(=O)N(CCCN)C3=O	1.56 µM	0.433 µM	2.1 µM	1.78 µM	1.31 µM	1.59 µM	0.366 µM	1.73 µM	0.246 µM	0.424 µM	0.369 µM	1 µM	0.257 µM	0.421 µM	1.66 µM	0.302 µM	1.74 µM			
COc1ccccc1CNCCCN1C(=O)c2ccc3c4c(ccc(c24)C1=O)C(=O)N(CCCNCCCCN)C3=O	0.216 µM	0.302 µM	0.273 µM	0.808 µM	0.188 µM	0.173 µM	0.174 µM	0.313 µM	0.153 µM	0.163 µM	0.175 µM	0.179 µM	0.155 µM	0.231 µM	0.23 µM	0.185 µM	1.12 µM	8.1 µM	0.5 µM (≈ 0.286 µg/mL)	Activity [20]: inactive; Activity [21]: Active; inhibition [22]: inactive; Activity [23]: 22.2%; Activity [24]: 17.9%; fold change (FC) [25]: 2.6; fold change (FC) [26]: 5.6; Activity [27]: 16.6%; Activity [28]: 20.8%; Activity [29]: 59.7%
CNCCCNCCCCNCCCN1C(=O)c2ccc3c4c(ccc(c24)C1=O)C(=O)N(CCCNCc1ccccc1OC)C3=O	3.68 µM	5.21 µM	2.21 µM	2.17 µM	3.36 µM	3.24 µM	0.939 µM	1.4 µM	0.813 µM	1.25 µM	0.711 µM	3.02 µM	1.7 µM	2.89 µM	7.45 µM	2.77 µM	2.9 µM			
